Results reported in ChEMBL document CHEMBL4651341, “The discovery of a novel series of compounds with single-dose efficacy against juvenile and adult Schistosoma species” (PLoS Negl Trop Dis, 2021).
Converted amounts (≈) assume the structure as drawn.

Key:
Schistosoma mansoni [1] = test: Concentration required to kill 50% of 42 day old worms 5 days after drug treatment.; assay type: functional, organism-based; conditions: Puerto Rican, 120 h
Summary of the method: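 Adult S. mansoni were perfused from CD1 mice 6 weeks post-infection and washed. They were cultured 3 pairs per well in 1 mL DMEM with 2 mM glutamine, penicillin/streptomycin and 10% FCS […] at 37 °C, 5% CO2. Viability of individual worms was scored on day 5 (120 h).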

Schistosoma mansoni [2] = test: Concentration required to kill 50% of 21 day old worms 5 days after drug treatment.; assay type: functional, organism-based; conditions: Puerto Rican, 120 h
Summary of the method: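 Juvenile S. mansoni (Puerto Rican strain) were perfused from CD1 mice 3 weeks post-infection and washed. They were cultured 6–8 per well in 200 µL DMEM with 2 mM glutamine, penicillin/streptomycin and 10% FCS at 37 °C, 5% CO2. Viability of individual worms was scored on day 5 after dosing (120 h).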

[3] = Concentration required to kill 50% MRC-5 cells as detected by Alamar blue staining; assay type: toxicity, cell-based, MRC5; conditions: homo sapiens, read-out: TC50 (the source's name)
[4] = Mean oral bioavailability in Swiss albino male mice at […] per compound (administered in a mixture of 5 compounds to 3 mice) assessed by LCMS/MS.; note: dose 2.5 mg/kg; assay type: ADME, organism-based; conditions: male, Swiss albino, mouse, in vivo, read-out: Bioavailability
[5] = Mean AUC inf in Swiss albino male mice at 1 mg/kg per compound (administered iv in a mixture of 5 compounds to 3 mice) assessed by LCMS/MS.; assay type: ADME, organism-based; conditions: male, Swiss albino, mouse, in vivo
Summary of the method: (§1)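 Male Swiss albino mice (~30 g), 3 per experiment, mostly dosed as mixtures of 5 compounds iv via the lateral tail vein. Vehicle: 10% DMSO/90% 50 mM Na2HPO4 with 0.5% Tween-80. Blood sampled at 5, 15, 30 min and 1, 2, 4, 8, 24 h. Plasma stored at −20 °C and quantified by LC-MS after acetonitrile precipitation.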

[6] = Mean observed clearance in Swiss albino male mice at 1 mg/kg per compound (administered iv in a mixture of 5 compounds to 3 mice) assessed by LCMS/MS.; assay type: ADME, organism-based; conditions: male, Swiss albino, mouse, in vivo, read-out: Clearance (converted); summary of the method: as §1
[7] = Mean volume of distribution at steady state in Swiss albino male mice at 1 mg/kg per compound (administered iv in a mixture of 5 compounds to 3 mice) assessed by LCMS/MS.; assay type: ADME, organism-based; conditions: mouse, in vivo, read-out: Volume
Summary of the method: (§2)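 Male Swiss albino mice (~30 g), 3 per experiment, mostly dosed as mixtures of 5 compounds iv via the lateral tail vein. Vehicle: 10% DMSO/90% 50 mM Na2HPO4 with 0.5% Tween-80. Plasma stored at −20 °C and quantified by LC-MS after acetonitrile precipitation.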

[8] = Mean half-life in Swiss albino male mice at 1 mg/kg per compound (administered iv in a mixture of 5 compounds to 3 mice) assessed by LCMS/MS.; assay type: ADME, organism-based; conditions: mouse, in vivo; summary of the method: as §2
[9] = Mean plasma concentration at 24h in Swiss albino male mice at […] per compound (administered orally in a mixture of 5 compounds to 3 mice) assessed by LCMS/MS.; assay type: ADME, organism-based; conditions: mouse, po
[10] = Mean plasma concentration at 4h in Swiss albino male mice at […] per compound (administered orally in a mixture of 5 compounds to 3 mice) assessed by LCMS/MS.; assay type: ADME, organism-based; conditions: mouse, po
[11] = Mean time to peak plasma concentration in Swiss albino male mice at […] per compound (administered orally in a mixture of 5 compounds to 3 mice) assessed by LCMS/MS.; assay type: ADME, organism-based; conditions: mouse, po
[12] = Percentage of parent compound remaining after incubation for 90 minutes with cyropreserved mouse hepatocytes at a concentration of 1uM compound and […], determined by LCMS; assay type: ADME, tissue-based, Hepatocyte; conditions: cryopreserved mouse hepatocytes, read-out: Stability
Summary of the method: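 Compound was incubated at 1 µM final (2 µM working solution mixed 1:1 with hepatocyte suspension) in supplemented KHB pH 7.4. Conditions: 37 °C, 5% CO2, gentle mixing, duplicates. Reaction quenched with ice-cold acetonitrile containing standard; analysed by LC-MS/MS. % remaining = AUC at t / AUC at T0.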

[13] = Solubility at 25 degC of compound (diluted from DMSO) in PBS at pH 7.4 determined after 24h (1h sonication, 22h shaking, 1h sonication) by LCMS/MS; assay type: physicochemical
[14] = Concentration required to kill 50% HepG2 cells as detected by MTT staining; assay type: toxicity, cell-based; conditions: homo sapiens, read-out: TC50 (the source's name)

Row | SMILES | EC50 (Schistosoma mansoni [1]) [nM] | EC50 (Schistosoma mansoni [2]) [nM] | CC50 [3] [nM] | bioavailability [4] [%] | AUC(0-inf) [5] [ng·h/mL] | clearance [6] [mL/min/kg] | Vd [7] [L/kg] | half-life [8] [h] | concentration at 24 h [9] [ng/mL] | concentration at 4 h [10] [ng/mL] | Tmax [11] [h] | remaining at 1.5 h, 1 µM [12] [%] | solubility kinetic at 24 h [13] [µM] | CC50 [14] [nM]
1 | COc1ccc(-c2cnc3cnc(-c4ccc(N5CCN(C)CC5)nc4)cn23)cc1 | > 25000 | 15000 | 20900 | – | – | – | – | – | – | – | – | – | – | –
2 | CC1(c2nc3cnc(-c4ccc(F)c(C(F)(F)F)c4)cn3c2-c2c(F)cc(O)cc2F)CC1 | 56.3 | 79.6 | – | 55.6 | 528 | 15.9 | 9.19 | 8.48 | 7.01 | 76 | 0.25 | 41.7 | 32.8 (≈ 15.2 µg/mL) | 7900
3 | CCc1nc2cnc(-c3ccc(F)c(C(F)(F)F)c3)cn2c1-c1c(F)cc(O)cc1F | 52.8 | 51.4 | – | 47.7 | 464 | 18 | 8.79 | 10 | 12.3 | 50.3 | 0.25 | 36 | 1.5 (≈ 0.656 µg/mL) | 8300
4 | Fc1ccc(-c2cn3c(-c4ccc5[nH]ncc5c4F)c(C(F)(F)F)nc3cn2)cc1CC(F)(F)F | 11.9 | 10.4 | – | 52.5 | 328 | 25.5 | 3.28 | 2.75 | 0.971 | 57.2 | 0.5 | 55.8 | 0.0917 (≈ 0.0456 µg/mL) | 5300
5 | Fc1ccc(-c2cn3c(-c4ccc5[nH]ncc5c4F)c(C(F)(F)F)nc3cn2)cc1OC(F)(F)F | 16.9 | 20.8 | – | 81 | 2700 | 3.23 | 5.89 | 22.1 | 165 | 358 | 1 | 94.2 | 0.785 (≈ 0.392 µg/mL) | 12200
6 | CC(C)Oc1cccc(-c2ccc3nnc(-c4ccc(O)cc4)n3c2)c1 | – | > 25000 | > 50000 | – | – | – | – | – | – | – | – | – | – | –
7 | Oc1cc(F)c(-c2c(C3CCC3)nc3cnc(-c4ccc(F)c(C(F)(F)F)c4)cn23)c(F)c1 | 58.6 | 72.9 | – | 48.6 | 1060 | 7.9 | 4.74 | 9.17 | 21.7 | 161 | 0.333 | 48.2 | 51.6 (≈ 23.9 µg/mL) | 5700
8 | Cc1nc2cnc(-c3ccc(F)c(C(F)(F)F)c3)cn2c1-c1c(F)cc(OP(=O)(O)O)cc1F | – | 103 | – | 39.3 | 111 | 75.3 | 7.18 | 2.31 | 0.1 | 15.6 | 0.25 | 40.8 | 136 (≈ 68.4 µg/mL) | 6800
9 | CC(C)c1nc2cnc(-c3ccc(F)c(S(F)(F)(F)(F)F)c3)cn2c1-c1ccc2[nH]ncc2c1F | 11.2 | 8.21 | – | 83.3 | 1470 | 5.75 | 3.39 | 8.96 | 71.4 | 381 | 2.33 | 68.1 | 0.865 (≈ 0.446 µg/mL) | –
10 | CC(C)c1nc2cnc(-c3ccc(F)c(C(F)(F)F)c3)nc2n1-c1c(F)cc(O)cc1F | 71.4 | 128 | – | 45 | 360 | 23.3 | 7.39 | 7.09 | 5.17 | 52.6 | 0.25 | 12.5 | 1.26 (≈ 0.57 µg/mL) | 4800
11 | CC(C)c1cccc(-c2ccc3nnc(-c4cccc(NS(C)(=O)=O)c4)n3c2)c1 | – | 24600 | > 50000 | – | – | – | – | – | – | – | – | – | – | –
12 | CC(C)c1nc2cnc(-c3cccc(S(F)(F)(F)(F)F)c3)cn2c1-c1c(F)cc(O)cc1F | 23.8 | < 12 | – | 18.4 | 231 | 36.2 | 2.64 | 1.76 | 0.1 | 16.6 | 0.25 | 31.1 | 6.63 (≈ 3.26 µg/mL) | 6600
13 | COc1ccc(-c2nnc3ccc(-c4cccc(C(C)C)c4)cn23)cn1 | – | 24200 | 45800 | – | – | – | – | – | – | – | – | – | – | –
14 | CCc1nn2cnc(-c3ccc(F)c(C(F)(F)F)c3)cc2c1-c1c(F)cc(O)cc1F | 10.9 | 32.3 | – | 21.1 | 144 | 58.5 | 4.06 | 1.24 | 0.01 | 9.68 | 0.333 | 50.7 | 1.21 (≈ 0.529 µg/mL) | 9800
15 | CC(C)c1nc2cnc(-c3ccc(F)c(C(F)(F)F)c3)cn2c1-c1c(F)cc(OP(=O)(O)O)cc1F | 27.2 | 25 | – | 21.4 | 54.7 | 153 | 3.62 | 0.416 | 0.1 | 4.01 | 0.25 | 0.9 | 179 (≈ 95.1 µg/mL) | 6500
16 | COc1ccc(-c2nnc3ccc(-c4cccc5c4OCC5)cn23)cc1OC | – | 24800 | 27600 | – | – | – | – | – | – | – | – | – | – | –
